Test results as given in ChEMBL document CHEMBL1152689, “Synthesis, tautomerism, and antimicrobial, anti-HCV, anti-SSPE, antioxidant, and antitumor activities of arylazobenzosuberones” (Bioorg Med Chem, 2009).
pIC50: −log10 of the molar value. Values after ≈ are worked out from the molar mass of the structure shown. Active and inactive are the calls of the source. The calls are words filed in the database; no cut-off is given here.

What was measured:
Hepatitis C virus = assay: Antiviral activity against HCV by cell based replicon assay; assay type: functional, Hepacivirus hominis
Method in brief: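 HCV replicon cells plated at 1×10^4 per well. Next day incubated at 37 °C with serially diluted compound in DMEM with 2% FBS and 0.5% DMSO. HCV RNA copy number measured by quantitative RT-PCR on total cellular RNA. Each point is the average of five replicates. Cytotoxicity measured by MTS in parallel.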

[1] = system: Syncephalastrum racemosum; assay: Antimicrobial activity against Syncephalastrum racemosum at 1.25 ug/mL by agar diffusion method; assay type: functional; conditions: read-out: IZ
Staphylococcus aureus [2] = assay: Antimicrobial activity against Staphylococcus aureus at 2.5 ug/mL by agar diffusion method; assay type: functional; conditions: read-out: IZ
[3] = target: DNA topoisomerase 2-alpha (Mus musculus) (UniProt Q01320); assay: Inhibition of topoisomerase 2 from mouse P388 cells assessed as relaxation of pBR322 DNA by agarose gel electrophoresis relative to etoposide; assay type: cell-based
Method in brief: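 Topoisomerase II purified from P388 cells. One unit relaxes 0.125 µg supercoiled pBR322 DNA, incubated with or without inhibitor at 30 °C for 1 h in 50 mM Tris-HCl pH 8.0, 100 mM KCl, 10 mM MgCl2, 0.5 mM DTT, 1 mM ATP and 30 µg/ml BSA. Products run on 0.7% agarose in TBE, stained with ethidium bromide and imaged under UV.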

Bacillus subtilis [4] = assay: Antimicrobial activity against Bacillus subtilis by agar diffusion method; assay type: functional
Method in brief: (§1)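 Agar diffusion on plates against bacteria and fungi. MIC taken as the lowest concentration giving no visible growth on the plate.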

Aspergillus fumigatus [5] = assay: Antimicrobial activity against Aspergillus fumigatus at 2.5 ug/mL by agar diffusion method; assay type: functional; conditions: read-out: IZ
Penicillium italicum [6] = assay: Antimicrobial activity against Penicillium italicum at 2.5 ug/mL by agar diffusion method; assay type: functional; conditions: read-out: IZ
Candida albicans [7] = assay: Antimicrobial activity against Candida albicans at 2.5 ug/mL by agar diffusion method; assay type: functional; conditions: read-out: IZ
Escherichia coli [8] = assay: Antimicrobial activity against Escherichia coli at 2.5 ug/mL by agar diffusion method; assay type: functional; conditions: read-out: IZ
[9] = system: Radical scavenging activity; assay: Antioxidant activity assessed as DPPH free radical scavenging activity by measuring reduction in DPPH absorbance by ELISA relative to untreated control; assay type: functional; parameters: concentration or dose not given beside the values
Method in brief: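 Test compounds dissolved in DMSO, ascorbic acid standard in water, both serially diluted. 10 µl sample added to 90 µl of 100 µM DPPH in methanol and kept in the dark at 37 °C for 30 min. Absorbance read at 515 nm. Blank is DMSO plus DPPH. % reduction = (A_B − A_A)/A_B × 100. Run in triplicate.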

[10] = Antioxidant activity assessed as inhibition of peroxynitrite-mediated 3-nitrotyrosine formation by HPLC; assay type: functional
Method in brief: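 Tyrosine and peroxynitrite, each 100 µM, reacted with compound at 0–300 µM in 100 mM phosphate buffer pH 7.4 at 37 °C for 15 min. Peroxynitrite made from acidified H2O2 plus KNO2, quenched with NaOH, and kept on ice no longer than 30 min before use.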

[11] = target: T1, DNA topoisomerase 1 (Homo sapiens) (UniProt P11387); assay: Inhibition of topoisomerase 1 relative to etoposide
T1 sequence (whole entry): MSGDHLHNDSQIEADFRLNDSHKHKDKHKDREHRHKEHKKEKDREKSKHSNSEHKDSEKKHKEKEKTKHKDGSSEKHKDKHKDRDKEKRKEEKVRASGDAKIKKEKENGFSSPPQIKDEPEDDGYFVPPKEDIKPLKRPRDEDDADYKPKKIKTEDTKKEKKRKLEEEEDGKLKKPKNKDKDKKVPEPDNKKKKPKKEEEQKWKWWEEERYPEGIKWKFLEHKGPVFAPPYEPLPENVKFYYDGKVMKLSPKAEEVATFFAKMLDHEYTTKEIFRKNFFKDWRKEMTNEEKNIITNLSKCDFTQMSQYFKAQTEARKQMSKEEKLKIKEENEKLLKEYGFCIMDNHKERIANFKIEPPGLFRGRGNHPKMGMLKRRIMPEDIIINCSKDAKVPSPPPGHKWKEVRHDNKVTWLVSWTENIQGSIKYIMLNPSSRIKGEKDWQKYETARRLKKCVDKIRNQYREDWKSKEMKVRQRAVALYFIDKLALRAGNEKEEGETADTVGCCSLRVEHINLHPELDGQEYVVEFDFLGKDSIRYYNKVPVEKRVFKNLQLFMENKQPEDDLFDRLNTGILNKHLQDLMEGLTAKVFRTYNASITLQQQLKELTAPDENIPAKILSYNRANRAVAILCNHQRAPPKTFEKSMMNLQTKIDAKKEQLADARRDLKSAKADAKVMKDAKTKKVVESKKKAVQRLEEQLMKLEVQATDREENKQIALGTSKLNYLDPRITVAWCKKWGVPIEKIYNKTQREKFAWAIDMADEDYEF

[12] = system: Syncephalastrum racemosum; assay: Antimicrobial activity against Syncephalastrum racemosum by agar diffusion method; assay type: functional; method in brief: as §1
Candida albicans [13] = assay: Antimicrobial activity against Candida albicans at 5 ug/mL by agar diffusion method; assay type: functional; conditions: read-out: IZ
Candida albicans [14] = assay: Antimicrobial activity against Candida albicans at 1.25 ug/mL by agar diffusion method; assay type: functional; conditions: read-out: IZ
Aspergillus fumigatus [15] = assay: Antimicrobial activity against Aspergillus fumigatus by agar diffusion method; assay type: functional; method in brief: as §1
Penicillium italicum [16] = assay: Antimicrobial activity against Penicillium italicum at 5 ug/mL by agar diffusion method; assay type: functional; conditions: read-out: IZ
Pseudomonas aeruginosa [17] = assay: Antimicrobial activity against Pseudomonas aeruginosa at 5 ug/mL by agar diffusion method; assay type: functional; conditions: read-out: IZ
Candida albicans [18] = assay: Antimicrobial activity against Candida albicans by agar diffusion method; assay type: functional; method in brief: as §1
Measles morbillivirus = assay: Antiviral activity against Measles virus infected in intracranially dosed hamster assessed as inhibition of subacute sclerosing panencephalitis; assay type: functional
Method in brief: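 Hamsters under ether anesthesia injected intracranially, into the subarachnoid space at 2 mm depth, at 5, 10 and 20 mg/kg/day for 10 days. Four animals per group sacrificed on days 1–20. Brains homogenized in PBS and centrifuged, supernatant deproteinized with ethanol, then MIC in brain tissue determined by HPLC and bioassay.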

Staphylococcus aureus [19] = assay: Antimicrobial activity against Staphylococcus aureus by agar diffusion method; assay type: functional; method in brief: as §1
Pseudomonas aeruginosa [20] = assay: Antimicrobial activity against Pseudomonas aeruginosa at 2.5 ug/mL by agar diffusion method; assay type: functional; conditions: read-out: IZ
[21] = system: Syncephalastrum racemosum; assay: Antimicrobial activity against Syncephalastrum racemosum at 2.5 ug/mL by agar diffusion method; assay type: functional; conditions: read-out: IZ
Aspergillus fumigatus [22] = assay: Antimicrobial activity against Aspergillus fumigatus at 5 ug/mL by agar diffusion method; assay type: functional; conditions: read-out: IZ
Bacillus subtilis [23] = assay: Antimicrobial activity against Bacillus subtilis at 5 ug/mL by agar diffusion method; assay type: functional; conditions: read-out: IZ
Escherichia coli [24] = assay: Antimicrobial activity against Escherichia coli by agar diffusion method; assay type: functional; method in brief: as §1
Penicillium italicum [25] = assay: Antimicrobial activity against Penicillium italicum by agar diffusion method; assay type: functional; method in brief: as §1
MC-38 = assay: Antitumor activity against mouse Colon 38 cells implanted in iv dosed C57BL/6 mouse administered as single dose; assay type: functional, organism-based
Method in brief: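 Female C57BL/6 mice, 6 weeks old, given about 30 mg Colon 38 tumor tissue s.c. in the flank. Randomized into groups of n = 5 when tumors reached about 300 mm3 (day 1). Compound in 5% glucose given as a single iv tail-vein dose on day 1; controls received 5% glucose. Tumor volume = (length × width²)/2 and body weight tracked.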

Staphylococcus aureus [26] = assay: Antimicrobial activity against Staphylococcus aureus at 5 ug/mL by agar diffusion method; assay type: functional; conditions: read-out: IZ
Bacillus subtilis [27] = assay: Antimicrobial activity against Bacillus subtilis at 1.25 ug/mL by agar diffusion method; assay type: functional; conditions: read-out: IZ
Staphylococcus aureus [28] = assay: Antimicrobial activity against Staphylococcus aureus at 1.25 ug/mL by agar diffusion method; assay type: functional; conditions: read-out: IZ
Penicillium italicum [29] = assay: Antimicrobial activity against Penicillium italicum at 1.25 ug/mL by agar diffusion method; assay type: functional; conditions: read-out: IZ
Bacillus subtilis [30] = assay: Antimicrobial activity against Bacillus subtilis at 2.5 ug/mL by agar diffusion method; assay type: functional; conditions: read-out: IZ
Escherichia coli [31] = assay: Antimicrobial activity against Escherichia coli at 1.25 ug/mL by agar diffusion method; assay type: functional; conditions: read-out: IZ
[32] = system: Syncephalastrum racemosum; assay: Antimicrobial activity against Syncephalastrum racemosum at 5 ug/mL by agar diffusion method; assay type: functional; conditions: read-out: IZ
Escherichia coli [33] = assay: Antimicrobial activity against Escherichia coli at 5 ug/mL by agar diffusion method; assay type: functional; conditions: read-out: IZ
Aspergillus fumigatus [34] = assay: Antimicrobial activity against Aspergillus fumigatus at 1.25 ug/mL by agar diffusion method; assay type: functional; conditions: read-out: IZ
Pseudomonas aeruginosa [35] = assay: Antimicrobial activity against Pseudomonas aeruginosa at 1.25 ug/mL by agar diffusion method; assay type: functional; conditions: read-out: IZ

Chain of DNA topoisomerase 2-alpha (Mus musculus) (Q01320 whole entry): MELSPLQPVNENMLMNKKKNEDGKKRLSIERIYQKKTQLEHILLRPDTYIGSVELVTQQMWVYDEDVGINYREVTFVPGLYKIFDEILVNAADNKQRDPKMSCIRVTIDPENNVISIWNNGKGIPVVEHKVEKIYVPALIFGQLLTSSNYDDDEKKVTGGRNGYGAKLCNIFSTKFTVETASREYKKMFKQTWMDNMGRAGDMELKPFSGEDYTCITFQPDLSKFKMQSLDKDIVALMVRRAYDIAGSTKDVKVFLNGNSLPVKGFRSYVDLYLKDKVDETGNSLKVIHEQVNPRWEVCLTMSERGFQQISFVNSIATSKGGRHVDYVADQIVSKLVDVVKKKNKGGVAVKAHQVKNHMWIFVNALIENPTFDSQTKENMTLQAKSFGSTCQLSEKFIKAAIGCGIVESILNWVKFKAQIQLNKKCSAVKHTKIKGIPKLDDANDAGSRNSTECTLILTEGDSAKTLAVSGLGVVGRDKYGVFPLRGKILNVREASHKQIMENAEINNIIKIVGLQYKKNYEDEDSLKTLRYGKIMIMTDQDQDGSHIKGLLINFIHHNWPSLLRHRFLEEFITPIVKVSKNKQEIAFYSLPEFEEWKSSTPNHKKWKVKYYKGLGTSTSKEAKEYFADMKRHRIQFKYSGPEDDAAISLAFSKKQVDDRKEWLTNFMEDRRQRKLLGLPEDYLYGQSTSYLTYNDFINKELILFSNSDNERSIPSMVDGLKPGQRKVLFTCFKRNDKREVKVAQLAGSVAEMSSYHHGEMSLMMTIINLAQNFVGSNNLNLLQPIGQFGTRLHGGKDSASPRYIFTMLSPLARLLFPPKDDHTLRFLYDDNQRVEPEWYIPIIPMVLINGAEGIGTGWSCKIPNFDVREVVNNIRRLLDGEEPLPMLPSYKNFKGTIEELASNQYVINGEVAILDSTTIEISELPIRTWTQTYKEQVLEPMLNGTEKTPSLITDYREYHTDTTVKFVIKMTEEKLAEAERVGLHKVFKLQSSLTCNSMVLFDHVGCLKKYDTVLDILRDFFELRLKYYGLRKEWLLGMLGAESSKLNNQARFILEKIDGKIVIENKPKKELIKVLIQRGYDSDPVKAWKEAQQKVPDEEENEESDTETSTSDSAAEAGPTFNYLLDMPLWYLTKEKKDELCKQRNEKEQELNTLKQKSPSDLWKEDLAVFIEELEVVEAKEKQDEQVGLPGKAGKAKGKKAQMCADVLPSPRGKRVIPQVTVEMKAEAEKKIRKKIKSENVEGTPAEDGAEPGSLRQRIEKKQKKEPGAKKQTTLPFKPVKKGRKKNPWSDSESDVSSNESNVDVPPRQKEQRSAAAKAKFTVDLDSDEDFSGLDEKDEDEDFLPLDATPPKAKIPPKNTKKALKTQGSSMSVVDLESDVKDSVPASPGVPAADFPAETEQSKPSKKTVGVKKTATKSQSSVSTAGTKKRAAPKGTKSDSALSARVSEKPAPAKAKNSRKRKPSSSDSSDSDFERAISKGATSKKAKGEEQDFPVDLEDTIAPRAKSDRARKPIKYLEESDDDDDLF

| Compound | MIC (Hepatitis C virus) [µg/mL] | zone of inhibition at 1.25 µg/mL [1] [mm] | zone of inhibition at 2.5 µg/mL (Staphylococcus aureus [2]) [mm] | Ratio [3] | MIC (Bacillus subtilis [4]) [µg/mL] | zone of inhibition at 2.5 µg/mL (Aspergillus fumigatus [5]) [mm] | zone of inhibition at 2.5 µg/mL (Penicillium italicum [6]) [mm] | zone of inhibition at 2.5 µg/mL (Candida albicans [7]) [mm] | zone of inhibition at 2.5 µg/mL (Escherichia coli [8]) [mm] | Activity [9] [%] | pIC50 [10] | Ratio [11] | MIC [12] [µg/mL] | zone of inhibition at 5 µg/mL (Candida albicans [13]) [mm] | zone of inhibition at 1.25 µg/mL (Candida albicans [14]) [mm] | MIC (Aspergillus fumigatus [15]) [µg/mL] | zone of inhibition at 5 µg/mL (Penicillium italicum [16]) [mm] | zone of inhibition at 5 µg/mL (Pseudomonas aeruginosa [17]) [mm] | MIC (Candida albicans [18]) [µg/mL] | MIC (Measles morbillivirus) [µg/mL] | further results |
| --- | --- | --- | --- | --- | --- | --- | --- | --- | --- | --- | --- | --- | --- | --- | --- | --- | --- | --- | --- | --- | --- |
| Cc1cccc(N/N=C2\CCCc3ccccc3C2=O)c1 | 1.02 (≈ 3.67 µM) | 8 | 8 | 4.66 | 0.313 (≈ 1.12 µM) | 14 | 6 | 6 | 6 | 83.1 | 4.26 | 4.46 | 0.313 (≈ 1.12 µM) | 9 | 2 | 0.313 (≈ 1.12 µM) | 14 | 0 | 1.25 (≈ 4.49 µM) | 6.01 (≈ 21.6 µM) | MIC (Staphylococcus aureus [19]): 0.625 µg/mL (≈ 2.25 µM); zone of inhibition at 2.5 µg/mL (Pseudomonas aeruginosa [20]): 0 mm; zone of inhibition at 2.5 µg/mL [21]: 12 mm; zone of inhibition at 5 µg/mL (Aspergillus fumigatus [22]): 22 mm; zone of inhibition at 5 µg/mL (Bacillus subtilis [23]): 15 mm; MIC (Escherichia coli [24]): 2.5 µg/mL (≈ 8.98 µM); MIC (Penicillium italicum [25]): 1.25 µg/mL (≈ 4.49 µM); Activity (MC-38): Active; zone of inhibition at 5 µg/mL (Staphylococcus aureus [26]): 12 mm; zone of inhibition at 1.25 µg/mL (Bacillus subtilis [27]): 8 mm; zone of inhibition at 1.25 µg/mL (Staphylococcus aureus [28]): 5 mm; zone of inhibition at 1.25 µg/mL (Penicillium italicum [29]): 3 mm; zone of inhibition at 2.5 µg/mL (Bacillus subtilis [30]): 10 mm; zone of inhibition at 1.25 µg/mL (Escherichia coli [31]): 0 mm; zone of inhibition at 5 µg/mL [32]: 19 mm; zone of inhibition at 5 µg/mL (Escherichia coli [33]): 12 mm; zone of inhibition at 1.25 µg/mL (Aspergillus fumigatus [34]): 9 mm; zone of inhibition at 1.25 µg/mL (Pseudomonas aeruginosa [35]): 0 mm |
| Cc1ccc(N/N=C2\CCCc3ccccc3C2=O)cc1 | 1.14 (≈ 4.1 µM) | 7 | 8 | 4.27 | 0.625 (≈ 2.25 µM) | 13 | 0 | 6 | 0 | 80.1 | 4.25 | 4.2 | 0.625 (≈ 2.25 µM) | 14 | 2 | 0.313 (≈ 1.12 µM) | 0 | 0 | 1.25 (≈ 4.49 µM) | 7.06 (≈ 25.4 µM) | MIC (Staphylococcus aureus [19]): 0.625 µg/mL (≈ 2.25 µM); zone of inhibition at 2.5 µg/mL (Pseudomonas aeruginosa [20]): 0 mm; zone of inhibition at 2.5 µg/mL [21]: 12 mm; zone of inhibition at 5 µg/mL (Aspergillus fumigatus [22]): 22 mm; zone of inhibition at 5 µg/mL (Bacillus subtilis [23]): 16 mm; Activity (MC-38): Active; zone of inhibition at 5 µg/mL (Staphylococcus aureus [26]): 12 mm; zone of inhibition at 1.25 µg/mL (Bacillus subtilis [27]): 4 mm; zone of inhibition at 1.25 µg/mL (Staphylococcus aureus [28]): 5 mm; zone of inhibition at 1.25 µg/mL (Penicillium italicum [29]): 0 mm; zone of inhibition at 2.5 µg/mL (Bacillus subtilis [30]): 6 mm; zone of inhibition at 1.25 µg/mL (Escherichia coli [31]): 0 mm; zone of inhibition at 5 µg/mL [32]: 18 mm; zone of inhibition at 5 µg/mL (Escherichia coli [33]): 7 mm; zone of inhibition at 1.25 µg/mL (Aspergillus fumigatus [34]): 9 mm; zone of inhibition at 1.25 µg/mL (Pseudomonas aeruginosa [35]): 0 mm |
